Calls of active or inactive are those of the source. No cut-off for these calls is given here.
Columns and labels:
Sphaerechinus granularis [1] = assay: Inhibition of sea urchin egg fertilization after 10 mins; format: functional
Method in brief: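 Sphaerechinus granularis eggs, each experiment using eggs from a single female, about 50,000 eggs/ml. Eggs were treated 10 min with compound in MeOH-H2O (20:80), diluted five-fold with filtered sea water and fertilized. Controls were handled the same way. Cleavage was checked by light microscopy in vivo at 10 min and 2 h. Values are given as LD50 (M).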

Cladosporium cucumerinum = assay: Antifungal activity against Cladosporium cucumerinum; format: functional
Method in brief: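 Direct bioautography on TLC: samples spotted on TLC plates, then sprayed with a suspension of Cladosporium cucumerinum. Activity is recorded as the minimum inhibition dose in μg spotted.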

Sphaerechinus granularis [2] = assay: Inhibition of sea urchin egg fertilization at <10 uM after 10 mins

Row | SMILES | LD50 (Sphaerechinus granularis [1]) | MIC (Cladosporium cucumerinum) [µg] | Activity (Sphaerechinus granularis [2])
1 | CO[C@H]1[C@H](O[C@H]2[C@H](OCC[C@@H](CC[C@@H](C)[C@H]3[C@@H](O)[C@@H](O)[C@@H]4[C@]3(C)CC[C@@H]3[C@@]5(C)CC[C@H](O)[C@H](O)[C@@H]5[C@@H](O)C[C@]34O)C(C)C)OC[C@@H](O)[C@@H]2O)OC[C@@H](O)[C@@H]1O [HALITYLOSIDE A] | 1 ×10⁻⁵ M | 40 | –
2 | CC(C)[C@@H](O)CC[C@@H](C)[C@H]1C[C@@H](O)[C@@H]2[C@]1(C)CC[C@@H]1[C@@]3(C)CC[C@H](O)C[C@@H]3[C@@H](O)C[C@]12O | – | 3 | inactive
3 | CO[C@H]1[C@H](O[C@H]2[C@H](O[C@@H](CC[C@@H](C)[C@H]3C[C@@H](O)[C@@H]4[C@]3(C)CC[C@@H]3[C@@]5(C)CC[C@H](O)C[C@@H]5[C@H](O)C[C@]34O)C(C)C)O[C@@H](CO)[C@@H]2O)OC[C@@H](OC)[C@@H]1O [HALITYLOSIDE F] | 1 ×10⁻⁶ M | 5 | –
4 | CO[C@H]1[C@H](O[C@H]2[C@H](O[C@@H](CC[C@@H](C)[C@H]3C[C@@H](O)[C@@H]4[C@]3(C)CC[C@@H]3[C@@]5(C)CC[C@H](O)[C@H](O)[C@@H]5[C@@H](O)C[C@]34O)C(C)C)O[C@@H](CO)[C@@H]2O)OC[C@@H](OC)[C@@H]1O [HALITYLOSIDE D] | 1 ×10⁻⁶ M | – | –
5 | CO[C@H]1[C@H](O[C@H]2[C@H](O[C@@H](CC[C@@H](C)[C@H]3C[C@@H](O)[C@@H]4[C@]3(C)CC[C@@H]3[C@@]5(C)CC[C@H](O)C[C@@H]5[C@@H](O)C[C@]34O)C(C)C)O[C@@H](CO)[C@@H]2O)OC[C@@H](OC)[C@@H]1O [HALITYLOSIDE E] | 1 ×10⁻⁷ M | 10 | –
6 | CC(C)[C@@H](O)CC[C@@H](C)[C@H]1C[C@@H](O)[C@@H]2[C@]1(C)CC[C@@H]1[C@@]3(C)CC[C@H](O)[C@H](O)[C@@H]3[C@@H](O)C[C@]12O | 1 ×10⁻⁶ M | – | –
7 | CO[C@H]1[C@H](O[C@H]2[C@H](OCC[C@@H](CC[C@@H](C)[C@H]3[C@@H](O)[C@@H](O)[C@@H]4[C@]3(C)CC[C@@H]3[C@@]5(C)CC[C@H](O)C[C@@H]5[C@@H](O)C[C@]34O)C(C)C)OC[C@@H](O)[C@@H]2O)OC[C@@H](O)[C@@H]1O [HALITYLOSIDE B] | 1 ×10⁻⁵ M | – | –

Source: ChEMBL document CHEMBL1148177, “Starfish saponins, Part 50. Steroidal glycosides from the Okinawan starfish Nardoa tuberculata” (1993)
